# Screening results as filed in PubChem BioAssay.
# Cneo AK release = Cryptococcus neoformans lysis via adenylate kinase release. C. neoformans lysis, adenylate kinase release luminescence, 4 h; normalised: neutral wells 0, clomiphene wells 100. lysis activity, % at 15 µM. 360,000 compounds, 0.2% hits;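 active means mean lysis activity across replicates of at least 80%, whatever share of replicates individually reach that level; inactive means mean lysis activity below 80%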
#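 Material: C. neoformans cells | Amount: Yeast cell density of 5 × 10^6 cells/mL | Medium: Fresh YPD growth medium | Dosing: Single dose | Times: Static 4 h at 37 °C with compound, 1 h detection | Detection: AK luminescence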
# PglD DTNB = blocks C. jejuni PglD acetyltransferase activity | purified PglD enzyme, DTNB colorimetric CoA detection | AID 602405 | 360,000 compounds, 0.098% hits | inhibition, % at 12.5 µM; in the data active means inhibition above about 16%, passing the limit was not always enough
# Ecoli rRNA inh = selective bacterial rRNA inhibition in E. coli | E. coli WT GFP vs humanized-ribosome RFP mutants, fluorescence, 24 h; hits give low values; DMSO median 0, no signal -100 | GFP signal change (wild-type ribosome), % (test concentration not listed) | 350,000 compounds, 1.6% hits | AID 720706;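 active means significant combined selectivity score with lowered wild-type GFP, culture density cut under 30%, mutant RFP and density less affected; inactive means any of these conditions unmet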
# CR mimetic SO = caloric restriction mimetics inhibiting age-related superoxide in yeast; S. cerevisiae aged cells, superoxide DHE fluorescence; hits give low values; superoxide response (% of plate mean), % at 10 µM; 330,000 compounds, 0.18% hits;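 active means superoxide response under a set limit, about three screen SD below normal, cut at about 65% in these data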;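 further: yeast aged for seven days with compound at 30 °C before DHE staining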
# SUMO Mot1 rescue = inhibitors of SUMOylation pathway: yeast Mot1-301 growth rescue; growth rescue, % at 18.8 µM; S. cerevisiae Mot1-301 growth rescue, ATP luminescence, 38.5C; percent above DMSO median, 100 means doubled; 320,000 compounds, 1% hits;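 active means every valid replicate shows activation above 250% relative to neutral control wells; inactive means the rest, any valid replicate at or below 250%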
# Numbers stand for hits; i = inactive; nt = no result given. Compounds with a hit are over-represented: about 2.2% of the library has one in this group of screens.
SMILES,Cneo AK release,PglD DTNB,Ecoli rRNA inh,CR mimetic SO,SUMO Mot1 rescue
Cc1ccc(/C=C/C(=O)Nc2cc(S(=O)(=O)N3CCOCC3)ccc2N2CCOCC2)cc1,i,i,nt,62,i
COc1cccc(NC(=O)CSc2nnc(-c3cc(C)[nH]n3)n2N)c1,i,i,i,i,i
Cn1c(=N)c(S(=O)(=O)c2ccccc2)cc2c(=O)n3ccccc3nc21,i,i,nt,i,311.0
C[C@H]1CN([C@@H](C)CO)S(=O)(=O)c2ccc(-c3ccccc3)cc2O[C@@H]1CN(C)C,i,i,i,nt,nt
CCC(=O)NC[C@H]1[C@@H](c2ccc(C3=CCCC3)cc2)[C@H](CO)N1C(C)=O,i,i,i,nt,nt
CCCNC(=O)Nc1ccc2c(c1)OC[C@H](C)N(C(=O)C1CC1)C[C@@H](C)[C@@H](OC)CN(C)C2=O,i,i,i,nt,nt
O=C(Nc1ccccc1)N1CCCCN2[C@H](CO)[C@@H](c3ccc(C#CC4CC4)cc3)[C@@H]2C1,100,i,i,nt,nt
CCCNC(=O)C[C@@H]1CC[C@H]2[C@@H](COc3ccc(NC(=O)CCC)cc3C(=O)N2C)O1,i,i,i,nt,nt
CO[C@@H]1CN(C)C(=O)c2cc(NC(=O)c3cc(C)on3)ccc2OC[C@@H](C)N(C(=O)C2CC2)C[C@H]1C,i,i,i,nt,nt
CCOC(=O)CNC(=S)N(Cc1ccccc1)Cc1ccccc1F,nt,nt,-34,i,i
O=C(NC(=S)N1CCc2ccccc21)c1ccc(Br)o1,nt,nt,-42,i,i
O=C1N/C(=N\S(=O)(=O)Cc2ccccc2)S/C1=C/c1cc([N+](=O)[O-])ccc1O,nt,nt,-20.0,i,i
C=C(Cl)COc1ccc2c(CC)cc(=O)oc2c1,i,i,-24,i,i
CNC[C@@H]1Oc2ccc(N)cc2C(=O)N(C)C[C@H]1C,nt,nt,i,nt,nt
C[C@@H]1CCCCO[C@H](CN(C)CC2CC2)[C@H](C)CN([C@@H](C)CO)C(=O)c2cc(NS(C)(=O)=O)ccc2O1,i,i,i,nt,nt
COc1ccccc1-c1ccc2c(c1)O[C@@H](CN(C)S(=O)(=O)c1ccc(F)cc1)[C@@H](C)CN([C@@H](C)CO)S2(=O)=O,i,i,i,nt,nt
CC=Cc1ccc2n(c1=O)C[C@@H]1[C@@H](CO)[C@H](C(=O)NCCC)N(Cc3cccnc3)[C@H]21 (mixture of isomers),i,i,i,nt,nt
N#C/C(=C/c1ccc(OCc2ccc(C(=O)O)cc2)c(Br)c1)c1cccc(F)c1,nt,nt,-27,i,i
CCCC(=O)Nc1sc(Cc2ccccc2)c(C)c1C(N)=O,i,i,-24,i,i
O=C(C[C@H]1C[C@@H]2c3cc(NC(=O)C4CCC4)ccc3O[C@@H]2[C@H](CO)O1)NCc1cccc(F)c1,i,i,i,nt,nt
O=C1N/C(=C\c2nc3ccccc3s2)c2ccccc21,nt,nt,nt,i,354
CC(C)NC(=O)Nc1ccc2c(c1)C(=O)N([C@@H](C)CO)C[C@@H](C)[C@@H](CN(C)S(=O)(=O)c1ccccc1)OCCCC[C@@H](C)O2,i,i,i,nt,nt
Cc1ccc(-c2cc(Cc3ccccc3)c(=O)[nH]n2)cc1,i,i,-36,i,i
CC12CCC(/C(=C/NNc3ccc([N+](=O)[O-])cc3[N+](=O)[O-])C1=O)C2(C)C (stereo not given),i,i,-23,nt,nt
Cc1ncc(CN2CCCC(C(=O)Nc3ccc(-c4cccc(F)c4)cc3)C2)cn1 (stereo not given),i,i,i,i,i
SMILES,Cneo AK release,PglD DTNB,Ecoli rRNA inh,CR mimetic SO,SUMO Mot1 rescue
C[C@@H]1CN([C@@H](C)CO)C(=O)c2cc(NC(=O)CCCN(C)C)ccc2O[C@@H](C)CCCCO[C@@H]1CN(C)C(=O)Nc1ccccc1,i,i,i,nt,nt
CN(C)C(=O)c1ccc(-c2ccc3c(c2)[C@H]2[C@H](CCN2C(=O)c2ccccc2F)[C@H](CO)N3)cc1,i,i,i,nt,nt
CC(C)C[C@H]1CNC(=O)C(=O)N1C[C@@H]1CCCN1C[C@H](Cc1ccc(O)cc1)N1C[C@H](Cc2ccccc2)N(CC2CCCCC2)C(=O)C1=O,nt,nt,-29,nt,nt
O=C(C[C@H]1CC[C@H]2[C@@H](COC[C@H](O)CN2Cc2cc(F)cc(F)c2)O1)Nc1nccs1,96,i,i,nt,nt
C[C@H]1CCCCO[C@H](CN(C)C(=O)Nc2ccc(F)cc2)[C@@H](C)CN([C@@H](C)CO)C(=O)c2cc(N(C)C)ccc2O1,nt,nt,i,nt,nt
C[C@@H]1CN([C@@H](C)CO)S(=O)(=O)c2ccc(/C=C/c3ccccc3)cc2O[C@H]1CN(C)Cc1cncnc1,i,i,i,nt,nt
CC(C)(C)S(=O)(=O)c1ccc(S(=O)(=O)C(C)(C)C)s1,nt,nt,nt,i,949
O=S(=O)(NC1CCc2ccccc21)c1ccc(S(=O)(=O)N2CCCC2)cc1 (stereo not given),nt,nt,-29,i,i
CC1=NN(C(N)=S)C(=O)C1N=Nc1c(Cl)cc([N+](=O)[O-])cc1Cl (stereo not given),i,i,-26,i,i
Cc1cc2nc(/C=C/c3cccnc3)[nH]c2cc1C,i,i,-28,i,i
O=C(C[C@@H]1CC[C@H]2[C@@H](COC[C@H](O)CN2C(=O)Nc2ccc(Cl)c(Cl)c2)O1)NCc1ccc(F)cc1,i,i,i,nt,nt
O=S(=O)(NCc1c(Cl)cccc1Oc1ccccc1)c1ccc(F)cc1,nt,nt,-39,i,i
CCOC(=O)Cc1nnc(NC(=O)CSc2ccccc2)s1,i,i,nt,i,i
CCS(=O)(=O)Nc1ccc2c(c1)C(=O)N(C)[C@@H]1CC[C@@H](CC(=O)N3CCCCC3)O[C@@H]1CO2,i,i,i,nt,nt
C[C@H](O)C#Cc1ccc2c(c1)O[C@H](CN(C)C(=O)c1ccccc1)[C@@H](C)CN([C@H](C)CO)S2(=O)=O,i,i,i,nt,nt
CC1=C(C(=O)OCc2ccccc2)C(c2ccccc2)NC(=O)N1CCCC(=O)O (stereo not given),i,i,i,i,i
O=S(=O)(Cc1cc(NCc2ccccc2)nc(-c2ccccn2)n1)c1ccccc1,nt,nt,-39,i,i
Oc1ccc2ccccc2c1CNc1ccc2ccccc2c1,i,i,i,nt,nt
CCCc1ccc(-c2ccc(/C=C/C(=O)O)cc2)nc1,nt,nt,-26,i,i
Cc1cc(C)n2ncc(/C(N)=N/OC(=O)Nc3ccc(Cl)cc3)c2n1,i,i,nt,i,i
